From ChEMBL document CHEMBL1155099, “Natural products in parallel synthesis: triazole libraries of nonactic acid” (2008)
The source made the active and inactive calls.

Experiments:
Assay type in all cases: functional, organism-based
Candida albicans = test: Antifungal activity against Candida albicans at 1 mM by almar blue dye reduction assay
Summary of the method: (§1)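 Single-point primary screen at 1 mM using Alamar Blue dye reduction as the growth read-out.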

Bacillus anthracis = test: Antibacterial activity against Bacillus anthracis at 1mM by almar blue dye reduction assay
Bacillus subtilis = test: Antibacterial activity against Bacillus subtilis at 1 mM by almar blue dye reduction assay; summary of the method: as §1
Staphylococcus aureus = test: Antibacterial activity against Staphylococcus aureus at 1 mM by almar blue dye reduction assay; summary of the method: as §1
Bacillus cereus = test: Antibacterial activity against Bacillus cereus at 1 mM by almar blue dye reduction assay; summary of the method: as §1
Saccharomyces cerevisiae = test: Antifungal activity against Saccharomyces cerevisiae at 1 mM by almar blue dye reduction assay; summary of the method: as §1
Cryptococcus neoformans = test: Antifungal activity against Cryptococcus neoformans at 1 mM by almar blue dye reduction assay; summary of the method: as §1
Pseudomonas aeruginosa = test: Antibacterial activity against Pseudomonas aeruginosa at 1 mM by almar blue dye reduction assay; summary of the method: as §1
Escherichia coli = test: Antibacterial activity against Escherichia coli at 1 mM by almar blue dye reduction assay; summary of the method: as §1

Measured: Activity

C[C@H](C[C@@H]1CC[C@H]([C@@H](C)C(=O)N(C)Cc2ccccc2)O1)n1cc(C#CCOc2ccc(C(F)(F)F)cc2)nn1
inactive: all assays above

CCC(=O)OCC#Cc1cn([C@H](C)CC2CCC([C@@H](C)C(=O)N3CCN(CC4CCCO4)CC3)O2)nn1 (single isomer, unassigned)
inactive: all assays above

CCCCCC#Cc1cn([C@H](C)C[C@@H]2CC[C@H]([C@@H](C)C(=O)N(CC)CC)O2)nn1
inactive: all assays above

CC(C)NC(=O)[C@H](C)[C@H]1CC[C@@H](C[C@@H](C)n2cc(C#CCOc3ccc(C(F)(F)F)cc3)nn2)O1
inactive: all assays above

CCCNC(=O)NCC#Cc1cn([C@H](C)CC2CCC([C@@H](C)C(=O)N(C)Cc3ccccc3)O2)nn1 (single isomer, unassigned)
inactive: all assays above

C[C@H](CC1CCC([C@@H](C)C(=O)N2CCCC2)O1)n1cc(C#CCNC(=O)OCc2ccccc2)nn1 (single isomer, unassigned)
inactive: all assays above

CC(C)NC(=O)[C@H](C)[C@H]1CC[C@@H](C[C@@H](C)n2cc(C#Cc3ccccc3)nn2)O1
inactive: all assays above

CCN(CC)C(=O)[C@H](C)[C@H]1CC[C@@H](C[C@@H](C)n2cc(C#CCc3ccccc3)nn2)O1
inactive: all assays above

CCN(CC)C(=O)[C@H](C)C1CCC(C[C@@H](C)n2cc(C#CCOC(=O)OCc3ccccc3)nn2)O1 (single isomer, unassigned)
inactive: all assays above

CC(C)NC(=O)[C@H](C)[C@H]1CC[C@@H](C[C@@H](C)n2cc(C#Cc3ccc(-c4ccccc4)cc3)nn2)O1
inactive: all assays above

C[C@H](C[C@@H]1CC[C@H]([C@@H](C)C(=O)N2CCN(CC3CCCO3)CC2)O1)n1cc(C#Cc2ccc(Oc3ccccc3)cc2)nn1 (some centres not stated)
inactive: all assays above

CCN(CC)C(=O)[C@H](C)[C@H]1CC[C@@H](C[C@@H](C)n2cc(C#CCN3CCC(c4ccccc4)CC3)nn2)O1
inactive: all assays above

CC(C)NC(=O)[C@H](C)[C@H]1CC[C@@H](C[C@@H](C)n2cc(C#CC3=CCCCC3)nn2)O1
inactive: all assays above

C[C@H](C[C@@H]1CC[C@H]([C@@H](C)C(=O)N(C)Cc2ccccc2)O1)n1cc(C#CCc2ccccc2)nn1
inactive: all assays above

COCCNCC#Cc1cn([C@H](C)C[C@@H]2CC[C@H]([C@@H](C)C(=O)N3CCCC3)O2)nn1
inactive: all assays above

CC(C)NC(=O)[C@H](C)[C@H]1CC[C@@H](C[C@@H](C)n2cc(C#Cc3cccc4ccccc34)nn2)O1
inactive: all assays above

CCCNC(=O)NCC#Cc1cn([C@H](C)CC2CCC([C@@H](C)C(=O)N(CC)CC)O2)nn1 (single isomer, unassigned)
inactive: all assays above

CCN(CC)C(=O)[C@H](C)[C@H]1CC[C@@H](C[C@@H](C)n2cc(C#CCOc3ccc(C(F)(F)F)cc3)nn2)O1
inactive: all assays above
